Experimental data published in ChEMBL document CHEMBL3272177, “Hypolipidemic alkoxybenzoic acids” (1976).

Experiments:
Design in all cases: scale not given: the % may be the effect or the level left
Rattus norvegicus [1] = organism: Rattus norvegicus; assay: Reduction in sterol level in CFE rat […] at 0.025% of diet treated through diet for 6 days relative to control; type: functional, Serum
Procedure, shortened: (§1)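 Compound dissolved in methanol-chloroform (1:3 v/v), mixed into ground rat chow at 0.1, 0.05 or 0.025% (w/w), and solvent evaporated; controls received solvent-treated chow. Rats fed ad libitum with water for 6 days, then killed fed and bled. Serum sterols and triglycerides measured by autoanalyzer. Values given as percent of control, mean ± SE; significance by Student's t test.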

Rattus norvegicus [2] = organism: Rattus norvegicus; assay: Reduction in triglyceride level in CFE rat […] in serum at 0.05% of diet treated through diet for 6 days relative to control; type: functional; procedure, shortened: as §1
Rattus norvegicus [3] = organism: Rattus norvegicus; assay: Reduction in sterol level in CFE rat […] in serum at 0.1% of diet treated through diet for 6 days relative to control; type: functional; procedure, shortened: as §1
Rattus norvegicus [4] = organism: Rattus norvegicus; assay: Reduction in triglyceride level in CFE rat […] in serum at 0.1% of diet treated through diet for 6 days relative to control; type: functional; procedure, shortened: as §1
Rattus norvegicus [5] = organism: Rattus norvegicus; assay: Reduction in sterol level in CFE rat […] in serum at 0.05% of diet treated through diet for 6 days relative to control; type: functional; procedure, shortened: as §1
Rattus norvegicus [6] = organism: Rattus norvegicus; assay: Reduction in triglyceride level in CFE rat […] at 0.025% of diet treated through diet for 6 days relative to control; type: functional, Serum; procedure, shortened: as §1

Row | SMILES | Activity (Rattus norvegicus [1]) [%] | Activity (Rattus norvegicus [2]) [%] | Activity (Rattus norvegicus [3]) [%] | Activity (Rattus norvegicus [4]) [%] | Activity (Rattus norvegicus [5]) [%] | Activity (Rattus norvegicus [6]) [%]
1 | COC(=O)c1ccc(OCCCCCCCCCCCSC(C)=O)cc1 | 106 | 88 | 113 | 63 | 98 | 66
2 | CCCCCCCCCCCCC/C=C\COc1ccc(C(=O)O)cc1 | 95 | 79 | 90 | 60 | 87 | 88
3 | CCS(=O)(=O)CCCCCCCCCCCCCCCCOc1ccc(C(=O)O)cc1 | 90 | 61 | 89 | 60 | 83 | 70
4 | CCCCCCCCCCCCC/C=C/COc1ccc(C(=O)O)cc1 | 106 | 57 | 81 | 46 | 85 | 45
5 | CCCCCCCCCCCCCCCCOc1c(Cl)cc(C(=O)O)cc1Cl | 98 | 89 | 103 | 103 | 105 | 100
6 | CCCCCCCCCCCC(=O)CCOc1ccc(C(=O)O)cc1 | 89 | 75 | 92 | 74 | 89 | 84
7 | CCCCCCCCCCCCCC#CCOc1ccc(C(=O)O)cc1 | 98 | 65 | 82 | 75 | 88 | 96
8 | CCCCS(=O)(=O)CCCCCCCCCCCOc1ccc(C(=O)O)cc1 | 91 | 69 | 94 | 57 | 95 | 81
9 | CC(C)CCCC(C)CCCC(C)CCOc1ccc(C(=O)O)cc1 (centres undefined) | 81 | 72 | 87 | 26 | 73 | 72
10 | CCCSCCCCCCCCCCCOc1ccc(C(=O)O)cc1 | 96 | 43 | 86 | 42 | 94 | 61
11 | CCCCSCCCCCCCCCCCOc1ccc(C(=O)O)cc1 | 70 | 53 | 76 | 60 | 76 | 60
12 | CC(C)=CCC/C(C)=C/CC/C(C)=C/COc1ccc(C(=O)O)cc1 | 108 | 111 | 87 | 133 | 102 | 131
13 | CCCCCCCCCCCC(CCOc1ccc(C(=O)OC)cc1)SC(C)=O (centres undefined) | 94 | 70 | 81 | 59 | 89 | 83
14 | COC(=O)c1ccc(OCC(=O)C23CC4CC(CC(C4)C2)C3)cc1 | 97 | 82 | 89 | 100 | 96 | 88
15 | CCCCCCCCCCCC1OC1CCCOc1ccc(C(=O)OC)cc1 (centres undefined) | 103 | 64 | 84 | 65 | 89 | 74
16 | O=C(O)c1ccc(OCCCCCCCCCCCCCCCSCc2ccccc2)cc1 | 109 | 50 | 82 | 37 | 101 | 70
17 | CCCCCCCCCCCC(O)C(O)CCCOc1ccc(C(=O)O)cc1 (centres undefined) |  | 60 | 83 | 55 | 86 | 
18 | CCCCCCCCCCCCCCC(C)(CC)Oc1ccc(C(=O)O)cc1 (centres undefined) | 100 |  | 102 | 94 |  | 94
